Consider eleven compounds from ChEMBL document CHEMBL1127075, “Structural modification of 5-aryl-2,3-dihydroimidazo[2,1-a]isoquinoline platelet activating factor receptor antagonists” (J Med Chem, 1993).

Assay [1] has as its target Platelet-activating factor receptor (Homo sapiens, UniProt P25105). Put plainly: In vitro PAF antagonistic activity by determining [3H]PAF binding to the PAF-receptor of human platelets. The essentials:
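Human platelets incubated with [3H]PAF; free ligand removed by centrifugation, bound radioactivity counted 1 min by liquid scintillation. Specific binding = total minus nonspecific binding (0.37 mM unlabeled PAF).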

The subject of assay [2] is Cavia porcellus. As to the kind of experiment: In vivo PAF induced bronchoconstriction tested in guinea pig at 20 mg/kg dose. It is filed as functional. An outline of the steps: (§1)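 Anesthetized guinea pigs given compound po in H2O at 20 mg/kg, 2 h before iv PAF (0.05 mg/kg); percent inhibition of bronchoconstriction (Konzett-Rosler) or hemoconcentration, three to five animals.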

For assay [3], the system named is Cavia porcellus. Put plainly: In vivo PAF induced hemoconcentration tested in guinea pig at 20 mg/kg dose. It is filed as functional. An outline of the steps: as §1
The test system of assay [4] is Cavia porcellus. Put plainly: In vivo PAF induced bronchoconstriction tested in guinea pig. Format: functional. An outline of the steps: (§2)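 Anesthetized guinea pigs, compound given po in H2O 2 h before iv PAF challenge (0.05 mg/kg); bronchoconstriction (Konzett-Rosler) and hemoconcentration measured. ED50 from dose-response curves, at least five doses, four to seven animals per dose.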

For assay [5], the system named is Cavia porcellus. Put plainly: In vivo PAF induced hemoconcentration tested in guinea pig. It is filed as functional. The essentials: as §2

A value given as a limit tells only on which side of the number the result lay.

Sequence of Platelet-activating factor receptor (P25105 whole entry): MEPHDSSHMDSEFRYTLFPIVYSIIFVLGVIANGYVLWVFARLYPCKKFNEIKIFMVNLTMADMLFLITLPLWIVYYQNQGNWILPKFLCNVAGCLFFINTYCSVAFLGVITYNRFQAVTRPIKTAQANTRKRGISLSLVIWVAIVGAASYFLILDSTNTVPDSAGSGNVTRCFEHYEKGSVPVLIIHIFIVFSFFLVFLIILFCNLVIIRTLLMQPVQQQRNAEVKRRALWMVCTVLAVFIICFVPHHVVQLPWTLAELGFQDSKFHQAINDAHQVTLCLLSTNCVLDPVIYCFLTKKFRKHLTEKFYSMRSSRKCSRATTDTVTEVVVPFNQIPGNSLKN

For orientation: IC50 means the midpoint of a concentration-inhibition curve. High values mean weaker potency, low ones greater potency. A word on the inhibition in vivo: it is the change of the read-out against control, counted positive when it falls. With `COc1cc(CCc2ccc(C3=Cc4ccccc4C4=NCC(C)(C)CN34)cc2)cc(OC)c1OC`, in assay [1], the IC50 amounted to 0.5 µM. Besides, the inhibition in vivo at 20 mg/kg in the assay with Cavia porcellus [2] amounted to 17%; in the assay with Cavia porcellus [3], 23%.

In the case of `COc1cc(CCc2ccc(C3=Cc4ccccc4C4=NC(C)(C)CN34)cc2)cc(OC)c1OC`, the IC50 in assay [1] is 0.06 µM. The inhibition in vivo at 20 mg/kg stood at 24% in the assay with Cavia porcellus [2] and 17.9% with Cavia porcellus [3].

With `COc1cc(CCc2ccc(-c3cc4ccccc4c4nc(C)cn34)cc2)cc(OC)c1OC`, in assay [1], the IC50 was found to be 35 µM.

With `COc1cc(CCc2ccc(-c3cc4ccccc4c4nnc(C)n34)cc2)cc(OC)c1OC`, the IC50 in assay [1] stood at 9.5 µM.

The ED50 is the dose that gives a 50% effect, or the effect in half of the subjects. Read a high ED50 as a need for a large dose. In the case of `COc1cc(CCc2ccc(C3=Cc4ccccc4C4=NCCCN34)cc2)cc(OC)c1OC`, the 50% effective dose (ED50) in the assay on Cavia porcellus [4] amounted to 4.7 mg/kg; in the assay on Cavia porcellus [5], 3 mg/kg. The IC50 in assay [1] is 0.04 µM.

As for `COc1cc(CCc2ccc(C3=Cc4oc(C)cc4C4=NCCN34)cc2)cc(OC)c1OC`, the results for the ED50 with Cavia porcellus [4] and in the assay on Cavia porcellus [5] were greater than 10 mg/kg and 10 mg/kg, respectively. The IC50 in assay [1] stood at 0.05 µM.

Take `COc1cc(CCc2ccc(-c3cc4ccccc4c4nccn34)cc2)cc(OC)c1OC`: in assay [1], the IC50 was 89 µM.

As for `COc1cc(CCc2ccc(C3=Cc4ccccc4C4=NC(C)CN34)cc2)cc(OC)c1OC` (stereo unspecified), the 50% effective dose (ED50) in the assay on Cavia porcellus [4] came to 16 mg/kg; with Cavia porcellus [5], 10 mg/kg. Besides, the concentration for half-maximal inhibition (IC50) in assay [1] is 0.22 µM.

Turning to `COc1cc(CCc2ccc(C3=Cc4ccsc4C4=NCCN34)cc2)cc(OC)c1OC`, the 50% effective dose (ED50) worked out at 0.8 mg/kg in the assay on Cavia porcellus [4] and 1.1 mg/kg in the assay on Cavia porcellus [5]. Moreover, the IC50 in assay [1] came to 0.01 µM.

In the case of `COc1cc(CCc2ccc(C3=Nc4ccccc4C4=NCCN34)cc2)cc(OC)c1OC`, the ED50 worked out at 31.4 mg/kg in the assay on Cavia porcellus [4] and 31.9 mg/kg in the assay on Cavia porcellus [5]. The same compound came in with a concentration for half-maximal inhibition (IC50) in assay [1] of 1.14 µM.

For `COc1cc(CCc2ccc(C3=Cc4ccccc4C4=NCCN34)cc2)cc(OC)c1OC`, the ED50 in the assay with Cavia porcellus [4] was 4.2 mg/kg; in the assay with Cavia porcellus [5] it was 5 mg/kg.
